Data: ChEMBL document CHEMBL4152188, “Design, synthesis and biological evaluation of C(4) substituted monobactams as antibacterial agents against multidrug-resistant Gram-negative bacteria” (Eur J Med Chem, 2018)

Legend:
Assay type in all cases: functional
Escherichia coli [1] = experiment: Selectivity index, ratio of MIC for against Escherichia coli isolate 210737 to MIC for Escherichia coli isolate 210737 in presence of BPL
Pseudomonas aeruginosa [2] = experiment: Antibacterial activity against IMP-4 producing Pseudomonas aeruginosa isolate 209321 after 18 hrs by CLSI broth microdilution method; conditions: isolate 209321, 18 h
Klebsiella pneumoniae [3] = experiment: Selectivity index, ratio of MIC for against KPC-2 producing Klebsiella pneumoniae isolate 209632 to MIC for against KPC-2 producing Klebsiella pneumoniae isolate 209632 in presence of BPL
Klebsiella pneumoniae [4] = experiment: Antibacterial activity against KPC-2 producing Klebsiella pneumoniae isolate 212232 after 18 hrs by CLSI broth microdilution method; conditions: isolate 212232, 18 h
Klebsiella pneumoniae [5] = experiment: Antibacterial activity against KPC-2 producing Klebsiella pneumoniae isolate 212423 after 18 hrs by CLSI broth microdilution method; conditions: isolate 212423, 18 h
Pseudomonas aeruginosa [6] = experiment: Selectivity index, ratio of MIC for against IMP-4 producing Pseudomonas aeruginosa isolate 208247 to MIC for against IMP-4 producing Pseudomonas aeruginosa isolate 208247 in presence of BPL
Escherichia coli [7] = experiment: Selectivity index, ratio of MIC for against extended-spectrum beta-lactamase producing Escherichia coli isolate 208687 to MIC for extended-spectrum beta-lactamase producing Escherichia coli isolate 208687 in presence of BPL
Pseudomonas aeruginosa [8] = experiment: Antibacterial activity against IMP-4 producing Pseudomonas aeruginosa isolate 209471 after 18 hrs by CLSI broth microdilution method; conditions: isolate 209471, 18 h
Klebsiella pneumoniae [9] = experiment: Antibacterial activity against KPC-2 producing Klebsiella pneumoniae isolate 212423 after 18 hrs in presence of BPL by CLSI broth microdilution method; conditions: isolate 212423, 18 h
Procedure, shortened: (§1)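 CLSI broth microdilution against clinical isolates (ESBL E. coli, KPC-2 MDR K. pneumoniae, IMP-4 MDR P. aeruginosa; five per species). Iron limitation: Mueller-Hinton broth supplemented with 16 mg/liter 2,2'-bipyridyl to complex iron and induce iron uptake systems. Read-out: MIC.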

Klebsiella pneumoniae [10] = experiment: Antibacterial activity against KPC-2 producing Klebsiella pneumoniae isolate 212229 after 18 hrs in presence of BPL by CLSI broth microdilution method; conditions: isolate 212229, 18 h; procedure, shortened: as §1
Escherichia coli [11] = experiment: Selectivity index, ratio of MIC for against extended-spectrum beta-lactamase producing Escherichia coli isolate 212648 to MIC for extended-spectrum beta-lactamase producing Escherichia coli isolate 212648 in presence of BPL
Escherichia coli [12] = experiment: Selectivity index, ratio of MIC for against extended-spectrum beta-lactamase producing Escherichia coli isolate 106342 to MIC for extended-spectrum beta-lactamase producing Escherichia coli isolate 106342 in presence of BPL
Escherichia coli [13] = experiment: Antibacterial activity against Escherichia coli isolate 210737 after 18 hrs by CLSI broth microdilution method; conditions: isolate 210737, 18 h
Pseudomonas aeruginosa [14] = experiment: Antibacterial activity against IMP-4 producing Pseudomonas aeruginosa isolate 208247 after 18 hrs by CLSI broth microdilution method; conditions: isolate 208247, 18 h
Pseudomonas aeruginosa [15] = experiment: Antibacterial activity against IMP-4 producing Pseudomonas aeruginosa isolate 207272 after 18 hrs by CLSI broth microdilution method; conditions: isolate 207272, 18 h
Escherichia coli [16] = experiment: Antibacterial activity against extended-spectrum beta-lactamase producing Escherichia coli isolate 212648 after 18 hrs by CLSI broth microdilution method; conditions: isolate 212648, 18 h
Klebsiella pneumoniae [17] = experiment: Antibacterial activity against KPC-2 producing Klebsiella pneumoniae isolate 209735 after 18 hrs by CLSI broth microdilution method; conditions: isolate 209735, 18 h
Escherichia coli [18] = experiment: Antibacterial activity against extended-spectrum beta-lactamase producing Escherichia coli isolate 212648 after 18 hrs in presence of BPL by CLSI broth microdilution method; conditions: isolate 212648, 18 h; procedure, shortened: as §1
Escherichia coli [19] = experiment: Antibacterial activity against extended-spectrum beta-lactamase producing Escherichia coli isolate 209285 after 18 hrs by CLSI broth microdilution method; conditions: isolate 209285, 18 h
Pseudomonas aeruginosa [20] = experiment: Antibacterial activity against IMP-4 producing Pseudomonas aeruginosa isolate 209321 after 18 hrs in presence of BPL by CLSI broth microdilution method; conditions: isolate 209321, 18 h; procedure, shortened: as §1
Pseudomonas aeruginosa [21] = experiment: Selectivity index, ratio of MIC for against IMP-4 producing Pseudomonas aeruginosa isolate 209471 to MIC for against IMP-4 producing Pseudomonas aeruginosa isolate 209471 in presence of BPL
Klebsiella pneumoniae [22] = experiment: Selectivity index, ratio of MIC for against KPC-2 producing Klebsiella pneumoniae isolate 212229 to MIC for against KPC-2 producing Klebsiella pneumoniae isolate 212229 in presence of BPL
Klebsiella pneumoniae [23] = experiment: Selectivity index, ratio of MIC for against KPC-2 producing Klebsiella pneumoniae isolate 212423 to MIC for against KPC-2 producing Klebsiella pneumoniae isolate 212423 in presence of BPL
Escherichia coli [24] = experiment: Antibacterial activity against extended-spectrum beta-lactamase producing Escherichia coli isolate 209285 after 18 hrs in presence of BPL by CLSI broth microdilution method; conditions: isolate 209285, 18 h; procedure, shortened: as §1
Pseudomonas aeruginosa [25] = experiment: Antibacterial activity against IMP-4 producing Pseudomonas aeruginosa isolate 212886 after 18 hrs by CLSI broth microdilution method; conditions: isolate 212886, 18 h
Escherichia coli [26] = experiment: Antibacterial activity against extended-spectrum beta-lactamase producing Escherichia coli isolate 106342 after 18 hrs in presence of BPL by CLSI broth microdilution method; conditions: isolate 106342, 18 h; procedure, shortened: as §1
Escherichia coli [27] = experiment: Antibacterial activity against extended-spectrum beta-lactamase producing Escherichia coli isolate 106342 after 18 hrs by CLSI broth microdilution method; conditions: isolate 106342, 18 h
Pseudomonas aeruginosa [28] = experiment: Antibacterial activity against IMP-4 producing Pseudomonas aeruginosa isolate 209471 after 18 hrs in presence of BPL by CLSI broth microdilution method; conditions: isolate 209471, 18 h; procedure, shortened: as §1
Pseudomonas aeruginosa [29] = experiment: Selectivity index, ratio of MIC for against IMP-4 producing Pseudomonas aeruginosa isolate 212886 to MIC for against IMP-4 producing Pseudomonas aeruginosa isolate 212886 in presence of BPL
Pseudomonas aeruginosa [30] = experiment: Selectivity index, ratio of MIC for against IMP-4 producing Pseudomonas aeruginosa isolate 207272 to MIC for against IMP-4 producing Pseudomonas aeruginosa isolate 207272 in presence of BPL
Klebsiella pneumoniae [31] = experiment: Selectivity index, ratio of MIC for against KPC-2 producing Klebsiella pneumoniae isolate 209735 to MIC for against KPC-2 producing Klebsiella pneumoniae isolate 209735 in presence of BPL
Klebsiella pneumoniae [32] = experiment: Selectivity index, ratio of MIC for against KPC-2 producing Klebsiella pneumoniae isolate 212232 to MIC for against KPC-2 producing Klebsiella pneumoniae isolate 212232 in presence of BPL
Escherichia coli [33] = experiment: Antibacterial activity against Escherichia coli isolate 210737 after 18 hrs in presence of BPL by CLSI broth microdilution method; conditions: isolate 210737, 18 h; procedure, shortened: as §1
Pseudomonas aeruginosa [34] = experiment: Antibacterial activity against IMP-4 producing Pseudomonas aeruginosa isolate 207272 after 18 hrs in presence of BPL by CLSI broth microdilution method; conditions: isolate 207272, 18 h; procedure, shortened: as §1
Klebsiella pneumoniae [35] = experiment: Antibacterial activity against KPC-2 producing Klebsiella pneumoniae isolate 209632 after 18 hrs by CLSI broth microdilution method; conditions: isolate 209632, 18 h
Pseudomonas aeruginosa [36] = experiment: Antibacterial activity against IMP-4 producing Pseudomonas aeruginosa isolate 208247 after 18 hrs in presence of BPL by CLSI broth microdilution method; conditions: isolate 208247, 18 h; procedure, shortened: as §1
Escherichia coli [37] = experiment: Antibacterial activity against extended-spectrum beta-lactamase producing Escherichia coli isolate 208687 after 18 hrs in presence of BPL by CLSI broth microdilution method; conditions: isolate 208687, 18 h; procedure, shortened: as §1
Pseudomonas aeruginosa [38] = experiment: Selectivity index, ratio of MIC for against IMP-4 producing Pseudomonas aeruginosa isolate 209321 to MIC for against IMP-4 producing Pseudomonas aeruginosa isolate 209321 in presence of BPL
Klebsiella pneumoniae [39] = experiment: Antibacterial activity against KPC-2 producing Klebsiella pneumoniae isolate 212232 after 18 hrs in presence of BPL by CLSI broth microdilution method; conditions: isolate 212232, 18 h; procedure, shortened: as §1
Escherichia coli [40] = experiment: Selectivity index, ratio of MIC for against extended-spectrum beta-lactamase producing Escherichia coli isolate 209285 to MIC for extended-spectrum beta-lactamase producing Escherichia coli isolate 209285 in presence of BPL
Klebsiella pneumoniae [41] = experiment: Antibacterial activity against KPC-2 producing Klebsiella pneumoniae isolate 212229 after 18 hrs by CLSI broth microdilution method; conditions: isolate 212229, 18 h
Klebsiella pneumoniae [42] = experiment: Antibacterial activity against KPC-2 producing Klebsiella pneumoniae isolate 209632 after 18 hrs in presence of BPL by CLSI broth microdilution method; conditions: isolate 209632, 18 h; procedure, shortened: as §1
Klebsiella pneumoniae [43] = experiment: Antibacterial activity against KPC-2 producing Klebsiella pneumoniae isolate 209735 after 18 hrs in presence of BPL by CLSI broth microdilution method; conditions: isolate 209735, 18 h; procedure, shortened: as §1
Escherichia coli [44] = experiment: Antibacterial activity against extended-spectrum beta-lactamase producing Escherichia coli isolate 208687 after 18 hrs by CLSI broth microdilution method; conditions: isolate 208687, 18 h
Pseudomonas aeruginosa [45] = experiment: Antibacterial activity against IMP-4 producing Pseudomonas aeruginosa isolate 212886 after 18 hrs in presence of BPL by CLSI broth microdilution method; conditions: isolate 212886, 18 h; procedure, shortened: as §1

COC[C@@H]1[C@H](NC(=O)/C(=N\OC(c2cc(=O)c(O)cn2O)C(C)C)c2csc(N)n2)C(=O)N1S(=O)(=O)O (stereo not given in full)
0.25 µg/mL: MIC (Klebsiella pneumoniae [9]) | MIC (Escherichia coli [18]) | MIC (Escherichia coli [26]) | MIC (Escherichia coli [37])
2: Selectivity Index (Escherichia coli [7]) | Selectivity Index (Escherichia coli [12]) | Selectivity Index (Pseudomonas aeruginosa [21]) | Selectivity Index (Klebsiella pneumoniae [23])
1 µg/mL: MIC (Escherichia coli [16]) | MIC (Klebsiella pneumoniae [42])
0.5 µg/mL: MIC (Klebsiella pneumoniae [5]) | MIC (Escherichia coli [13]) | MIC (Escherichia coli [19]) | MIC (Escherichia coli [27]) | MIC (Escherichia coli [33]) | MIC (Klebsiella pneumoniae [39]) | MIC (Klebsiella pneumoniae [41]) | MIC (Escherichia coli [44])
4 µg/mL: MIC (Klebsiella pneumoniae [4]) | MIC (Klebsiella pneumoniae [35]) | MIC (Klebsiella pneumoniae [43])
8: Selectivity Index (Klebsiella pneumoniae [32])
1: Selectivity Index (Escherichia coli [1]) | Selectivity Index (Pseudomonas aeruginosa [6]) | Selectivity Index (Pseudomonas aeruginosa [29]) | Selectivity Index (Pseudomonas aeruginosa [30]) | Selectivity Index (Pseudomonas aeruginosa [38])
4: Selectivity Index (Klebsiella pneumoniae [3]) | Selectivity Index (Escherichia coli [11]) | Selectivity Index (Klebsiella pneumoniae [22]) | Selectivity Index (Klebsiella pneumoniae [31]) | Selectivity Index (Escherichia coli [40])
0.125 µg/mL: MIC (Klebsiella pneumoniae [10]) | MIC (Escherichia coli [24])
8 µg/mL: MIC (Pseudomonas aeruginosa [14]) | MIC (Pseudomonas aeruginosa [15]) | MIC (Pseudomonas aeruginosa [28]) | MIC (Pseudomonas aeruginosa [34]) | MIC (Pseudomonas aeruginosa [36])
16 µg/mL: MIC (Pseudomonas aeruginosa [2]) | MIC (Pseudomonas aeruginosa [8]) | MIC (Klebsiella pneumoniae [17]) | MIC (Pseudomonas aeruginosa [20]) | MIC (Pseudomonas aeruginosa [25]) | MIC (Pseudomonas aeruginosa [45])

CC(=O)OC[C@@H]1[C@H](NC(=O)/C(=N\OC(c2cc(=O)c(O)cn2O)C(C)C)c2csc(N)n2)C(=O)N1S(=O)(=O)O (stereo not given in full)
4: Selectivity Index (Escherichia coli [7])
16 µg/mL: MIC (Pseudomonas aeruginosa [45])
0.25 µg/mL: MIC (Escherichia coli [37])
1 µg/mL: MIC (Klebsiella pneumoniae [9]) | MIC (Klebsiella pneumoniae [10]) | MIC (Escherichia coli [16]) | MIC (Escherichia coli [19]) | MIC (Escherichia coli [26]) | MIC (Escherichia coli [27]) | MIC (Klebsiella pneumoniae [42]) | MIC (Klebsiella pneumoniae [43]) | MIC (Escherichia coli [44])
> 64 µg/mL: MIC (Pseudomonas aeruginosa [15]) | MIC (Pseudomonas aeruginosa [25])
64 µg/mL: MIC (Pseudomonas aeruginosa [2]) | MIC (Pseudomonas aeruginosa [8]) | MIC (Pseudomonas aeruginosa [14]) | MIC (Pseudomonas aeruginosa [20]) | MIC (Pseudomonas aeruginosa [34]) | MIC (Pseudomonas aeruginosa [36])
2 µg/mL: MIC (Klebsiella pneumoniae [5]) | MIC (Klebsiella pneumoniae [17]) | MIC (Klebsiella pneumoniae [35]) | MIC (Klebsiella pneumoniae [41])
>1: Selectivity Index (Pseudomonas aeruginosa [30])
0.5 µg/mL: MIC (Escherichia coli [13]) | MIC (Escherichia coli [18]) | MIC (Escherichia coli [24]) | MIC (Escherichia coli [33]) | MIC (Klebsiella pneumoniae [39])
16: Selectivity Index (Klebsiella pneumoniae [32])
>4: Selectivity Index (Pseudomonas aeruginosa [29])
8 µg/mL: MIC (Klebsiella pneumoniae [4])
32 µg/mL: MIC (Pseudomonas aeruginosa [28])
1: Selectivity Index (Escherichia coli [1]) | Selectivity Index (Pseudomonas aeruginosa [6]) | Selectivity Index (Escherichia coli [12]) | Selectivity Index (Pseudomonas aeruginosa [38])
2: Selectivity Index (Klebsiella pneumoniae [3]) | Selectivity Index (Escherichia coli [11]) | Selectivity Index (Pseudomonas aeruginosa [21]) | Selectivity Index (Klebsiella pneumoniae [22]) | Selectivity Index (Klebsiella pneumoniae [23]) | Selectivity Index (Klebsiella pneumoniae [31]) | Selectivity Index (Escherichia coli [40])
